ChEMBL document CHEMBL3352028, “SAR studies on tetrahydroisoquinoline derivatives: the role of flexibility and bioisosterism to raise potency and selectivity toward P-glycoprotein” (J Med Chem, 2014)

Columns and labels:
[1] = target: Multidrug resistance-associated protein 1 (Homo sapiens, UniProt P33527); assay: Inhibition of MRP1 (unknown origin) over-expressed in MDCK cells assessed as calcein accumulation incubated for 30 mins prior to Calcein-AM addition measured after 30 mins by fluorescence assay; assay type: cell-based
Multidrug resistance-associated protein 1, sequence (P33527 whole entry): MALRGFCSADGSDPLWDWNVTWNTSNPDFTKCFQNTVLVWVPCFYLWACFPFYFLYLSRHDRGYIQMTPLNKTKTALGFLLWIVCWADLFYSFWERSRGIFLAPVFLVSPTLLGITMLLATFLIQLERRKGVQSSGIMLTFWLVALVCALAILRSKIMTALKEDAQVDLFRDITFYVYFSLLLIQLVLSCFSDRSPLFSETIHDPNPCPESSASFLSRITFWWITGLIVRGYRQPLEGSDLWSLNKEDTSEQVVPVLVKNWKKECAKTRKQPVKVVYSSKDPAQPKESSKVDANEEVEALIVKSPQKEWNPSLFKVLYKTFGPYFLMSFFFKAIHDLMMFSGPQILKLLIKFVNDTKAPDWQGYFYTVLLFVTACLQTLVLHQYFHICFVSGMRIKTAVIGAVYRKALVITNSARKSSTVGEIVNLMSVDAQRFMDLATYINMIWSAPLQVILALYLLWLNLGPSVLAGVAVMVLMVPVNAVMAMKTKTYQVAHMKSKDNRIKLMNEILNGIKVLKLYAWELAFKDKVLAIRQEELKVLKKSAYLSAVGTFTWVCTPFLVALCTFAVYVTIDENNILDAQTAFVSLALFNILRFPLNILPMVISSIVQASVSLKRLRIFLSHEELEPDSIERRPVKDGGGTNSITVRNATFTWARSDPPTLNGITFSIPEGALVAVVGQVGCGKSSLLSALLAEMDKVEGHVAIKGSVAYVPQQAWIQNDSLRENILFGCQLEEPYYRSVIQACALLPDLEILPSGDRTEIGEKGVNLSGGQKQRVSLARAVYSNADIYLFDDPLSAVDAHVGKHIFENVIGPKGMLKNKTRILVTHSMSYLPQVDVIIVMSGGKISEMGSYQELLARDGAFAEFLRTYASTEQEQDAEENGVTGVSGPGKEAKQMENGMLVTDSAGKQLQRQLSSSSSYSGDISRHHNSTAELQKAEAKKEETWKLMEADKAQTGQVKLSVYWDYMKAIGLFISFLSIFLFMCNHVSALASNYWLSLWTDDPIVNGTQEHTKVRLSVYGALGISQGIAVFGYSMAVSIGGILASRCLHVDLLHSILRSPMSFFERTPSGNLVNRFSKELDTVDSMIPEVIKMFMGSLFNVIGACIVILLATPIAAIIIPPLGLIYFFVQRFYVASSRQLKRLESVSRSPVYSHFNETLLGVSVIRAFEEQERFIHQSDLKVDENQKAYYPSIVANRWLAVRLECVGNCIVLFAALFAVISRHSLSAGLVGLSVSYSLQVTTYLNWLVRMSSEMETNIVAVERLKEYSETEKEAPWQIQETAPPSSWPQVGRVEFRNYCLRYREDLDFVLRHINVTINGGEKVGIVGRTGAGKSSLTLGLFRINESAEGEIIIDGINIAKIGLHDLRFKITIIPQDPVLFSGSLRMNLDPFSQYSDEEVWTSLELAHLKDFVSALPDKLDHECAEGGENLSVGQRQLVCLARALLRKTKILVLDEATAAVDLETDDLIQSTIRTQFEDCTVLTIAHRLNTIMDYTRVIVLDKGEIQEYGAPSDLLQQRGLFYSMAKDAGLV
Outline: (§1)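 MDCK-MDR1 or MDCK-MRP1 cells at 50 000 cells/well, confluent overnight. Compounds in culture medium for 30 min at 37 °C, then Calcein-AM added (2.5 μM final) for a further 30 min. Washed three times with ice-cold PBS, fluorescence read at ex 485, em 535 nm. Percent increase over untreated basal level fitted against log dose to give EC50.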

[2] = target: T1, Broad substrate specificity ATP-binding cassette transporter ABCG2 (Homo sapiens, UniProt Q9UNQ0); assay: Inhibition of BCRP (unknown origin) over-expressed in MDCK cells assessed as Hoechst 33342 accumulation incubated for 30 mins prior to Hoechst 33342 addition measured after 30 mins by fluorescence assay; assay type: cell-based; conditions: 0.5 h
T1 sequence (Q9UNQ0 whole entry): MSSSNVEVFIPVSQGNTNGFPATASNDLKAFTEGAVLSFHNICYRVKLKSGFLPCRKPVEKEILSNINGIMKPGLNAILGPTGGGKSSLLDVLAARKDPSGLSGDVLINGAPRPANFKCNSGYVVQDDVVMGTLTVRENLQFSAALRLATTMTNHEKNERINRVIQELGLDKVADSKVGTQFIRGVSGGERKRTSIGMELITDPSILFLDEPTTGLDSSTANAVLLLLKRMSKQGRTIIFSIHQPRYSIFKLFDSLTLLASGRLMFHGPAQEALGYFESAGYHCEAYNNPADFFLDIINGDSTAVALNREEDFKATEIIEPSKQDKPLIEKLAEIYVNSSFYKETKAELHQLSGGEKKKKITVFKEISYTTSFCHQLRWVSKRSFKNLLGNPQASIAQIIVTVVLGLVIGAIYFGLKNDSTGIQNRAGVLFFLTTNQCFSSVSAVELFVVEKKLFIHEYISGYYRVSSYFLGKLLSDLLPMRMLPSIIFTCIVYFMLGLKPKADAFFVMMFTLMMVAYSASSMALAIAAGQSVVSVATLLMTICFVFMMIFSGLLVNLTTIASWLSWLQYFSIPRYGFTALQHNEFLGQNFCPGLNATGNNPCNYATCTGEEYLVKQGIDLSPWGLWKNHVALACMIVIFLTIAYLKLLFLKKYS
Outline: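 MDCK-BCRP cells at 30 000 cells/well, confluent overnight. Compounds in culture medium for 30 min at 37 °C, then Hoechst 33342 added (8 μM final) for 30 min. Cells fixed 20 min in 4% PFA protected from light, washed three times with ice-cold PBS, fluorescence read at ex 340/35, em 485/20 nm. Increase over untreated basal level fitted against log dose to give EC50.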

[3] = Efflux ratio of apparent permeability from basolateral to apical side over apical to basolateral side in human Caco2 cells at 100 uM after 120 mins by UV-Vis spectrophotometry; assay type: ADME, cell-based; conditions: Caco-2
Outline: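 Caco-2 cells seeded at 10 000 cells/well and grown 21 days, medium changed every 48 h for 6 days then daily; TEER checked before and after, generally >1000 Ω. Monolayers preincubated twice in HBSS (pH 7.4) 30 min at 37 °C. Drug at 100 μM in HBSS on apical or basolateral side, 120 min at 37 °C. Both sides sampled, drug quantified by UV-vis against a calibration curve. Papp computed from acceptor concentration, volume, membrane area (0.11 cm2) and time (7200 s). Ratio taken as B→A over A→B.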

[4] = target: ATP-dependent translocase ABCB1 (Homo sapiens, UniProt P08183); assay: Inhibition of MDR1 (unknown origin) over-expressed in MDCK cells assessed as calcein accumulation incubated for 30 mins prior to Calcein-AM addition measured after 30 mins by fluorescence assay; assay type: cell-based; outline: as §1
ATP-dependent translocase ABCB1, sequence (P08183 whole entry): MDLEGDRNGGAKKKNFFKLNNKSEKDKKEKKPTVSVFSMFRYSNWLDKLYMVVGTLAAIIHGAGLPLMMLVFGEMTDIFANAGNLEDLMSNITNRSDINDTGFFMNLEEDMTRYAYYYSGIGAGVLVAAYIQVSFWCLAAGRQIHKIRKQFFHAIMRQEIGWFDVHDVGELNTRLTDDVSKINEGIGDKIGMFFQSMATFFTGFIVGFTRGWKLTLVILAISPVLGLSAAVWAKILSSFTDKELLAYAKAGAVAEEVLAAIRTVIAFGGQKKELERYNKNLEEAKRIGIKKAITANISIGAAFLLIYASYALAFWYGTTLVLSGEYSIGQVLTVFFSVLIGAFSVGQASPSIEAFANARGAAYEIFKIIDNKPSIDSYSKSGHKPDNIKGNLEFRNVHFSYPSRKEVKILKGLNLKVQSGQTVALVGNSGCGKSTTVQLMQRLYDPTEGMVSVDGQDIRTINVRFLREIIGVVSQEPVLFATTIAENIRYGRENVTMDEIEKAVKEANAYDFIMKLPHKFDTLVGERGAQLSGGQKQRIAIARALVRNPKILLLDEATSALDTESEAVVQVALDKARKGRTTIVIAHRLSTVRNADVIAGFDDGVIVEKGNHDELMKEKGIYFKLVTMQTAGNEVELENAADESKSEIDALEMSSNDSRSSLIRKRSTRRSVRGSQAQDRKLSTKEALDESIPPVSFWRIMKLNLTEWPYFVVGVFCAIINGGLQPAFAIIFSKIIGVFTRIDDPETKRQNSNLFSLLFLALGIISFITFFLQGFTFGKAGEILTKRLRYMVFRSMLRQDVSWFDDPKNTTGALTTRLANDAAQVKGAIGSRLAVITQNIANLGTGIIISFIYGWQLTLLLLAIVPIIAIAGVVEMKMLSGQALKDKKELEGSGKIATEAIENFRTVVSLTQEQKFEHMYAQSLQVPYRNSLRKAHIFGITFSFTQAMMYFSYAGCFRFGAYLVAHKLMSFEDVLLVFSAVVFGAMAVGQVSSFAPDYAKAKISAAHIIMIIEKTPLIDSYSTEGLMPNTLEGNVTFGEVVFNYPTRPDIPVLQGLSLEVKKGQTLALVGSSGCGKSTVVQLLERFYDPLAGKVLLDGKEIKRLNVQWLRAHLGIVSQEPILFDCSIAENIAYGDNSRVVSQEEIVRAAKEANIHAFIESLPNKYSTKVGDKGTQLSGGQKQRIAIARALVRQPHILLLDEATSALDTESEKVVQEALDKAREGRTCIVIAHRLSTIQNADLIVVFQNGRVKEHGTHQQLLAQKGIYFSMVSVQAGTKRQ

SMILES	EC50 ([1]; read-out: EC50) [nM]	inhibition (INH) [2]	efflux ratio at 2 h, 100 µM [3]	EC50 ([4]; read-out: EC50) [nM]	EC50 ([1]; mdck)	EC50 ([4]; mdck)
COc1cccc(-c2ccccc2CCN2CCc3cc(OC)c(OC)cc3C2)c1	23000	Not Active	4.1	69	–	–
COc1ccc(-c2ccc(OCCCCN3CCc4cc(OC)c(OC)cc4C3)cc2)cc1	–	Not Active	6.6	4	Not Active	–
COc1cc2c(cc1OC)CN(C(=O)c1ccc(-c3ccc(O)cc3)o1)CC2	–	Not Active	4.5	6400	Not Active	–
COc1ccc(-c2ccc3c(c2)C=C(CC(=O)N2CCc4cc(OC)c(OC)cc4C2)CO3)cc1	–	Not Active	3.2	5800	Not Active	–
COc1cc2c(cc1OC)CN(CCc1ccccc1-c1cccc(O)c1)CC2	–	Not Active	3.2	230	Not Active	–
COc1cc2c(cc1OC)CN(Cc1ccc(-c3ccc(O)cc3)o1)CC2	–	Not Active	5.7	8100	Not Active	–
COc1cc2c(cc1OC)CN(CCc1ccc(-c3ccc(F)cc3)cc1)CC2	–	Not Active	3.8	2000	Not Active	–
COc1ccc(-c2ccc(CN3CCc4cc(OC)c(OC)cc4C3)cc2)cc1	–	–	4.4	–	Not Active	–
COc1ccc(-c2ccc(NCCCN3CCc4cc(OC)c(OC)cc4C3)cc2)cc1	–	Not Active	2.2	1800	Not Active	–
COc1ccc(-c2ccc(CCN3CCc4cc(OC)c(OC)cc4C3)cc2)cc1	–	Not Active	38	570	Not Active	–
COc1ccc(-c2ccc(OCCN3CCc4cc(OC)c(OC)cc4C3)cc2)cc1	–	Not Active	47	930	Not Active	–
COc1ccc(-c2ccc(CN3CCc4cc(OC)c(OC)cc4C3)o2)cc1	–	Not Active	3.7	4300	Not Active	–
COc1ccc(-c2ccc3c(c2)C=C(CCN2CCc4cc(OC)c(OC)cc4C2)CO3)cc1	–	Not Active	4.9	1200	Not Active	–
COc1ccc(-c2ccc(CC(=O)N3CCc4cc(OC)c(OC)cc4C3)cc2)cc1	10000	Not Active	3.9	800	–	–
COc1ccc(-c2ccc(OCCCN3CCc4cc(OC)c(OC)cc4C3)cc2)cc1	–	Not Active	7.9	1300	Not Active	–
COc1cc2c(cc1OC)CN(Cc1ccc(-c3ccc(F)cc3)cc1)CC2	–	Not Active	3.8	4900	Not Active	–
COc1cc2c(cc1OC)CN(Cc1ccc(-c3ccc(O)cc3)cc1)CC2	–	–	–	9300	–	–
COc1ccc(-c2ccc(C(=O)N3CCc4cc(OC)c(OC)cc4C3)o2)cc1	–	Not Active	5.2	910	Not Active	–
COc1cc2c(cc1OC)CN(CCCC1CCCc3c(OC)cccc31)CC2 (stereo not drawn)	–	–	4.4	–	Not Active	–
COc1cc2c(cc1OC)CN(CCCCOc1ccc(-c3ccc(O)cc3)cc1)CC2	–	Not Active	1.5	–	Not Active	Not Active
